Laboratory results from ChEMBL document CHEMBL4725350, “2-Oxaadamant-1-yl Ureas as Soluble Epoxide Hydrolase Inhibitors: In Vivo Evaluation in a Murine Model of Acute Pancreatitis” (J Med Chem, 2020).
Active and inactive are the calls of the source. No cut-off for these calls is given here.

Key:
[1] = Tmax in CD-1 mouse at 1 mg/kg, ip measured up to 24 hrs by LC-MS analysis; assay type: ADME, organism-based; details: in vivo
Procedure, shortened: (§1)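 Single dose, 1 mg/kg, given to mice intravenously or intraperitoneally. Parameters are taken from the plasma concentration–time profile: T1/2, Tmax, Cmax, C0 (iv only), AUClast, AUCINF_obs, Vz and Cl. Bioavailability is derived from ip versus iv exposure.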

[2] = AUC (infinity) in CD-1 mouse at 1 mg/kg, ip measured up to 24 hrs by LC-MS analysis; assay type: ADME, organism-based; set-up: route intraperitoneal, dose 1 mg/kg, time <=24; details: in vivo; procedure, shortened: as §1
[3] = Apparent volume of distribution in CD-1 mouse at 1 mg/kg, ip measured up to 24 hrs by LC-MS analysis; assay type: ADME, organism-based; details: in vivo; procedure, shortened: as §1
[4] = Tmax in CD-1 mouse at 1 mg/kg, iv measured up to 24 hrs by LC-MS analysis; assay type: ADME, organism-based; details: in vivo; procedure, shortened: as §1
[5] = Initial plasma concentration in CD-1 mouse at 1 mg/kg, iv measured up to 24 hrs by LC-MS analysis; assay type: ADME, organism-based; details: in vivo; procedure, shortened: as §1
[6] = AUC (infinity) in CD-1 mouse at 1 mg/kg, iv measured up to 24 hrs by LC-MS analysis; assay type: ADME, organism-based; set-up: route intravenous, dose 1 mg/kg, time <=24; details: in vivo; procedure, shortened: as §1
Mus musculus [7] = assay: Protection against cerulein-induced acute pancreatitis in C57BL/6J mouse assessed as reduction in MCP1 mRNA level at 3 mg/kg administered 24 hrs post-cerulein addition and measured after 24 hrs by Trisure-reagent based RT-PCR analysis; assay type: functional, organism-based
Procedure, shortened: (§2)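 Post-induction (treatment) protocol in C57BL/6J mice. Acute pancreatitis is induced by several cerulein administrations, followed by ip sEH inhibitor at 3 or 30 mg/kg. Pancreatic mRNA of TNF-α, IL-1β, MCP-1 and ATF3 is quantified against control and cerulein-only groups. Mean ± SEM, n = 5 per group.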

Mus musculus [8] = assay: Protection against cerulein-induced acute pancreatitis in C57BL/6J mouse assessed as reduction in ATF3 mRNA level at 3 mg/kg administered 24 hrs post-cerulein addition and measured after 24 hrs by Trisure-reagent based RT-PCR analysis; assay type: functional, organism-based; procedure, shortened: as §2
Mus musculus [9] = assay: Protection against cerulein-induced acute pancreatitis in C57BL/6J mouse assessed as reduction in IL-1beta mRNA level at 30 mg/kg administered 24 hrs post-cerulein addition and measured after 24 hrs by Trisure-reagent based RT-PCR analysis; assay type: functional, organism-based; procedure, shortened: as §2
Mus musculus [10] = assay: Protection against cerulein-induced acute pancreatitis in C57BL/6J mouse assessed as reduction in MCP1 mRNA level at 30 mg/kg administered 24 hrs post-cerulein addition and measured after 24 hrs by Trisure-reagent based RT-PCR analysis; assay type: functional, organism-based; procedure, shortened: as §2
Mus musculus [11] = assay: Protection against cerulein-induced acute pancreatitis in C57BL/6J mouse assessed as reduction in ATF3 mRNA level at 30 mg/kg administered twice per day for 5 days followed by cerulein addition and measured 24 hrs post-last dose by Trisure-reagent based RT-PCR analysis; assay type: functional, organism-based; details: time 6.0 day
Procedure, shortened: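 Pre-induction (prevention) protocol in C57BL/6J mice. Inhibitor is given ip at 30 mg/kg before cerulein induction of acute pancreatitis. Pancreatic mRNA of TNF-α, IL-1β, MCP-1 and ATF3 is compared with control and cerulein-only mice. Mean ± SEM, n = 5 per group.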

[12] = biological target: T1, Bifunctional epoxide hydrolase 2 (Homo sapiens, UniProt P34913); assay: Inhibition of recombinant human soluble epoxide hydrolase using CMNPC as substrate preincubated for 5 mins followed by substrate addition and measured at 30 secs interval for 10 mins by fluorescence assay
T1 sequence (P34913 whole entry): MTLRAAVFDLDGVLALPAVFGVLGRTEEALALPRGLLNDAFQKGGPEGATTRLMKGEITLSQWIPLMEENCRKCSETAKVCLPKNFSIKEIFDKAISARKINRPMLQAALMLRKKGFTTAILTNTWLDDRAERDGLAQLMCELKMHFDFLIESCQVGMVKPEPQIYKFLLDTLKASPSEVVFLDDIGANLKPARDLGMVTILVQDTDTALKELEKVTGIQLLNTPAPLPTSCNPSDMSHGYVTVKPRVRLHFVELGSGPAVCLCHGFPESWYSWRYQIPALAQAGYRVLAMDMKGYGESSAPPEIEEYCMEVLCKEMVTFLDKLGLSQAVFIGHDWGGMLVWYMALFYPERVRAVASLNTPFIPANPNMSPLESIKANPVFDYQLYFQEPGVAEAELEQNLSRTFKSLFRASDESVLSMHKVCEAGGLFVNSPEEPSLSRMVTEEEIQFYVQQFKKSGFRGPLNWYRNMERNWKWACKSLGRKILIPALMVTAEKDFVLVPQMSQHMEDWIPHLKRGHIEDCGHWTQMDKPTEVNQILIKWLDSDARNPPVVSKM

[13] = Apparent permeability across apical to basolateral side in human Caco-2 cells at 10 uM measured after 2 hrs by LC-MS/MS analysis; details: caco-2, 2 h
Homo sapiens [14] = species on record: Homo sapiens; assay: Selectivity ratio of inhibition of recombinant human CYP1A2 to IC50 for inhibition of recombinant human soluble epoxide hydrolase
Homo sapiens [15] = species on record: Homo sapiens; assay: Selectivity ratio of inhibition of recombinant human CYP3A4 to IC50 for inhibition of recombinant human soluble epoxide hydrolase using DBF as substrate
[16] = Selectivity ratio of inhibition of recombinant human CYP1A2 to IC50 for inhibition of recombinant mouse soluble epoxide hydrolase
[17] = Selectivity ratio of inhibition of recombinant human CYP2C19 to IC50 for inhibition of recombinant mouse soluble epoxide hydrolase
[18] = Selectivity ratio of inhibition of recombinant human CYP2D6 to IC50 for inhibition of recombinant mouse soluble epoxide hydrolase
[19] = Selectivity ratio of inhibition of recombinant human CYP3A4 to IC50 for inhibition of recombinant mouse soluble epoxide hydrolase using DBF as substrate

**Q.** Which results are given for `CC(C)S(=O)(=O)N1CCC(NC(=O)NC23CC4CC(CC(C4)O2)C3)CC1`?
**A.** Tmax [1]: 9.6 min; AUC [2]: 35.2 ng·h/mL; Vz [3]: 124.02 L/kg; Tmax [4]: 9.6 min; C0 [5]: 236.23 ng/mL; AUC [6]: 59.63 ng·h/mL; Activity (Mus musculus [7]): inactive; Activity (Mus musculus [8]): inactive; Activity (Mus musculus [9]): Active; Activity (Mus musculus [10]): Active; Activity (Mus musculus [11]): Active

**Q.** For `CC(=O)N1CCC(NC(=O)NC23CC4CC(CC(C4)O2)C3)CC1`, which IC50 [12] is on record?
**A.** 29.9 nM

**Q.** And the Papp [13]?
**A.** 2.24 ×10⁻⁶ cm/s

**Q.** And the Selectivity ratio (Homo sapiens [14])?
**A.** > 100

**Q.** What about the Selectivity ratio (Homo sapiens [15]) of the same compound?
**A.** > 100

**Q.** And the Selectivity ratio [16]?
**A.** > 100

**Q.** What about the Selectivity ratio [17] of the same compound?
**A.** > 100

**Q.** What about the Selectivity ratio [18] of the same compound?
**A.** > 100

**Q.** And the Selectivity ratio [19]?
**A.** > 100
